Data set [1] is described as follows: folding enthalpy; higher = less favourable; fluorescence melt of hairpins on a sequencing array, two-state fit. The note with it: sodium 0.088 M. Summed up:
(§1)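 Hairpins were imaged by Cy3 fluorescence on a sequenced MiSeq flow cell with annealed Cy3 and quencher oligos, in 50 mM Na-HEPES pH 8.0, 25 mM NaCl, in 2.5 °C steps up to 60 °C. Bootstrapped two-state fits of normalised signals gave melting temperature and folding enthalpy. Four replicates were combined by inverse variance, and fitted temperatures were raised by 9.35 °C to match UV melts.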

Data set [2] is described as follows: melting temperature; fluorescence melt of hairpins on a sequencing array, two-state fit, raised by 9.35 °C to match UV melts. The note with it: sodium 0.088 M. Summed up:
as §1

For the sequence GATCCTAGTCAGGATC ((((((....)))))), the folding enthalpy in data set [1] was -45.9 kcal/mol. The Tm in data set [2] turned out to be 51.6 °C.

Consider GATCCTATAAAGGATC ((((((....)))))), for which the folding enthalpy in data set [1] was -38.6 kcal/mol. Besides, in data set [2], the Tm is 51.8 °C.

Regarding GATCCTATAGAGGATC ((((((....)))))), the folding enthalpy in data set [1] is -28.9 kcal/mol. Moreover, the Tm in data set [2] was determined as 50.4 °C.

Turning to GATCCTATTGAGGATC ((((((....)))))), the folding enthalpy in data set [1] was -40.9 kcal/mol. In addition, the Tm in data set [2] amounted to 51.4 °C.

As to GATCCTCAAGAGGATC ((((((....)))))), the folding enthalpy in data set [1] was -38 kcal/mol. In addition, the Tm in data set [2] is 53.4 °C.

Take GATCCTCCGCAGGATC ((((((....)))))): in data set [1], the folding enthalpy was -14.5 kcal/mol. Also, the Tm in data set [2] stood at 44.6 °C.

Turning to GATCCTCCTCAGGATC ((((((....)))))), the folding enthalpy in data set [1] was -45.2 kcal/mol. Besides, in data set [2], the Tm came to 50.2 °C.

Regarding GATCCTCCTGAGGATC ((((((....)))))), the folding enthalpy in data set [1] is -41.2 kcal/mol. The Tm in data set [2] stood at 57.2 °C.

On to GATCCTCGACAGGATC ((((((....)))))), for which the folding enthalpy in data set [1] is -35.6 kcal/mol. Moreover, the Tm in data set [2] was 48.5 °C.

Take GATCCTCGCAGGATC ((((((...)))))): the folding enthalpy in data set [1] is -33.8 kcal/mol. Also, the Tm in data set [2] is 55.5 °C.

Take GATCCTCGGAAGGATC ((((((....)))))): the folding enthalpy in data set [1] is -34.4 kcal/mol. Further, the Tm in data set [2] is 50.2 °C.

As to GATCCTCGGCAGGATC ((((((....)))))), the folding enthalpy in data set [1] was -29.4 kcal/mol. Besides, in data set [2], the Tm was 49.7 °C.

With GATCCTCGGGAGGATC ((((((....)))))), the folding enthalpy in data set [1] was -37.7 kcal/mol. Further, the Tm in data set [2] came out at 56.1 °C.

As for GATCCTCGTTAGGATC ((((((....)))))), in data set [1], the folding enthalpy is -39.1 kcal/mol. Further, the Tm in data set [2] is 51.7 °C.

In the case of GATCCTCTAAGGATC ((((((...)))))), in data set [1], the folding enthalpy is -33.3 kcal/mol. Moreover, in data set [2], the Tm amounted to 54.3 °C.

In the case of GATCCTCTGGAGGATC ((((((....)))))), the folding enthalpy in data set [1] is -39.5 kcal/mol. For the same sequence, in data set [2], the Tm is 58.3 °C.

In the case of GATCCTCTTAAGGATC ((((((....)))))), the folding enthalpy in data set [1] was -42.5 kcal/mol. The Tm in data set [2] worked out at 52.9 °C.

In the case of GATCCTGACAGGATC ((((((...)))))), the folding enthalpy in data set [1] is -38.9 kcal/mol. Moreover, in data set [2], the Tm turned out to be 55.7 °C.

GATCCTGACTAGGATC ((((((....)))))): the folding enthalpy in data set [1] is -43.3 kcal/mol. Moreover, the Tm in data set [2] was 56.7 °C.

For the sequence GATCCTGAGAAGGATC ((((((....)))))), in data set [1], the folding enthalpy was -40.2 kcal/mol. Moreover, the Tm in data set [2] was 57.6 °C.

Regarding GATCCTGATCAGGATC ((((((....)))))), the folding enthalpy in data set [1] was -39.8 kcal/mol. Besides, the Tm in data set [2] was determined as 56.1 °C.

Consider GATCCTGCCAAGGATC ((((((....)))))), for which, in data set [1], the folding enthalpy was -38.6 kcal/mol. Besides, the Tm in data set [2] was determined as 65.6 °C.

Take GATCCTGCCAGGATC ((((((...)))))): the folding enthalpy in data set [1] was -34.7 kcal/mol. In addition, in data set [2], the Tm turned out to be 56.6 °C.

For GATCCTGCTAAGGATC ((((((....)))))), in data set [1], the folding enthalpy is -46.2 kcal/mol. Further, the Tm in data set [2] came to 63.2 °C.

Take GATCCTGGAAACAGAATC (((.(((....))).))): the folding enthalpy in data set [1] is -16.8 kcal/mol. The Tm in data set [2] was 30.1 °C.

For GATCCTGGAAACAGGACC (.(((((....))))).), the folding enthalpy in data set [1] was -14.4 kcal/mol. In addition, in data set [2], the Tm was determined as 40.1 °C.

Turning to GATCCTGGGCAGGATC ((((((....)))))), in data set [1], the folding enthalpy was -35.7 kcal/mol. In addition, the Tm in data set [2] came out at 54.2 °C.

Regarding GATCCTGGGTAGGATC ((((((....)))))), the folding enthalpy in data set [1] is -33.4 kcal/mol. Also, the Tm in data set [2] came out at 51.3 °C.

GATCCTGGTAGGATC ((((((...)))))): the folding enthalpy in data set [1] is -32.6 kcal/mol. Moreover, the Tm in data set [2] worked out at 54.6 °C.

Take GATCCTGGTGAGGATC ((((((....)))))): in data set [1], the folding enthalpy is -42.1 kcal/mol. Besides, in data set [2], the Tm was found to be 52.5 °C.

As for GATCCTGTACAGGATC ((((((....)))))), the folding enthalpy in data set [1] was -40.7 kcal/mol. The Tm in data set [2] came out at 60.2 °C.

Consider GATCCTGTGAAGGATC ((((((....)))))), for which, in data set [1], the folding enthalpy was -35.4 kcal/mol. In addition, the Tm in data set [2] amounted to 58.4 °C.

As for GATCCTGTTAGGATC ((((((...)))))), the folding enthalpy in data set [1] was -38.1 kcal/mol. The Tm in data set [2] is 55.4 °C.

As to GATCCTGTTTAGGATC ((((((....)))))), the folding enthalpy in data set [1] was -44.3 kcal/mol. Besides, the Tm in data set [2] is 52.6 °C.

In the case of GATCCTTAAGAGGATC ((((((....)))))), in data set [1], the folding enthalpy was -38.1 kcal/mol. Moreover, in data set [2], the Tm was found to be 50.9 °C.

Consider GATCCTTACCAGGATC ((((((....)))))), for which the folding enthalpy in data set [1] is -33.6 kcal/mol. In addition, in data set [2], the Tm stood at 52.1 °C.

With GATCCTTAGAAGGATC ((((((....)))))), the folding enthalpy in data set [1] is -33.8 kcal/mol. The Tm in data set [2] worked out at 50.2 °C.

On to GATCCTTAGTAGGATC ((((((....)))))), for which the folding enthalpy in data set [1] was -35.8 kcal/mol. Moreover, the Tm in data set [2] turned out to be 50.3 °C.

The values are drawn from the array DNA melting data of Ke et al. (doi:10.1101/2024.01.08.574731).
